Source: PubChem BioAssay (several laboratories)
Only some compounds are listed: those with a hit (about 11% of all), similar ones and a draw of the others.
Diaphorase inh = inhibits diaphorase or chemically oxidizes, flagging diaphorase assay artifacts; diaphorase resazurin-to-resorufin fluorescence, NADH, 16 min; bacterial (C. kluyveri) enzyme, not human; inhibition, % at 20 µM; actives 0.69% (n = 190,000); AID 1217;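 active means primary screen inhibition at 20 µM above a set limit, cut at about 50% in these data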;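 further: plate controls were DMSO with full reaction for no effect and wells lacking NADH for full effect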
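Detection: fluorescence of resorufin formed from resazurin, Ex 544/Em 590 nm; test system: Clostridium kluyveri diaphorase enzyme; amount: 0.14 U/mL diaphorase, enzyme working solution; times: 16-min room-temperature incubation before reading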
Diaphorase act = activates diaphorase or chemically reduces, flagging diaphorase assay artifacts | Diaphorase/resazurin coupled assay, resorufin fluorescence, 16 min; active compounds read high; 1 = vehicle wells, 0 = NADH-free wells | activation factor at 20 µM | actives 0.005% (n = 190,000) | AID 1229;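 active means diaphorase activity raised at least twofold by the compound at 20 µM; inactive means activation factor below 2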
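Test system: Clostridium kluyveri diaphorase, purified enzyme; input: enzyme 0.07 U/mL final; buffer or medium: 50 mM HEPES pH 7.4 with 4.542 mM MgCl2, 0.005% Tween 20; also added: 0.114 mM NADH and 0.1 mM resazurin, final amounts; schedule: 16 min enzyme reaction, ambient temperature; technique: fluorescence of resorufin, 544 nm excitation, 590 nm emission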
WT yeast gro inh = growth inhibition of WT yeast, mitochondrial fusion screen; mitochondrial fusion phenotypic screen, WT strain; inhibition, % at 10 µM; actives 2.1% (n = 190,000); AID 1362; in the data active means inhibition above about 58%; tested in S. cerevisiae
Lmaj promast = inhibitors of Leishmania major promastigote growth; Leishmania major promastigotes, resazurin fluorescence viability; inhibition, % at 10 µM; actives 9% (n = 200,000);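 further: promastigotes grown with compound for 44 hours at 28 °C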
G6PDH counter = counter-screen for G6PDH assay hits: L. mesenteroides G6PDH inhibition; inhibition, % at 5 µM; Purified L. mesenteroides G6PDH, diaphorase/resazurin coupled fluorescence, 45 min; AID 1020; actives 0.12% (n = 200,000)
An asterisk follows results filed as active; / = no result shown. Unless noted, no stated cut-off is given here; in the data, active means inhibition above about 50%; inactive means the rest.

SMILES	Diaphorase inh	Diaphorase act	WT yeast gro inh	Lmaj promast	G6PDH counter
O=C(Nc1ccccc1C(=O)N/N=C/c1ccc(F)cc1)c1ccccc1Br	14.3	0.9	17.3	13.7	-0.1
Cc1[nH]c2ccccc2c1C(=O)C(C)OC(=O)c1ccc([N+](=O)[O-])o1 (configuration not stated)	0.0	1	46.4	99.0*	9.3
COc1ccc2cc(C(c3nnnn3C(C)(C)C)N3CCc4ccccc4C3)c(=O)[nH]c2c1 (configuration not stated)	52.5*	0.5	3.7	98.5*	-21.7
CCOC(=O)c1ccc(S(=O)(=O)N2CCC(C(=O)O)CC2)cc1	14.2	0.9	-6.0	0.9	1.4
Cc1ccc(S(=O)(=O)N2CCN(CC(=O)N/N=C/c3ccco3)CC2)cc1	10.2	0.9	-3.3	-1.4	5.0
Cc1cc(C)c2c(N)c(C(=O)N3CCc4ccccc4C3)sc2n1	29.6	0.7	2.3	49.0	8.7
O=C(NCC1(c2ccccc2)CCCC1)C(=O)NCC1(c2ccccc2)CCCC1	20.1	0.8	-11.6	-2.3	2.0
CS(=O)(=O)N(CC(=O)NCCC1=CCCCC1)c1ccc2c(c1)OCO2	-12.8	1.1	-9.5	-1.9	13.4
CCCCOP(=O)(OCCCC)C(Nc1ccccc1)c1ccc2c(c1)OCO2 (configuration not stated)	22.9	0.8	65.0*	0.9	-4.6
COCC(=O)N1CCN(c2cccc(C(F)(F)F)c2)CC1	16.4	0.8	14.3	-4.2	13.3
COc1cccc(CNCCSc2nnnn2C)c1OC	12.8	0.9	-12.1	-0.2	5.4
Fc1ccccc1Cc1noc(CN2CCN(C/C=C/c3ccccc3)CC2)n1	10.4	0.9	20.0	84.7*	9.0
Cc1ccc(N(C(=O)c2snc(C(N)=O)c2N)C(C(=O)NCCC(C)C)c2ccco2)cc1 (configuration not stated)	17.6	0.8	24.5	64.6*	5.1
COc1ccc(-n2nc([N+](=O)[O-])c(=NCCc3cccc(C)c3)n2O)cc1	2.0	1	-1.0	81.2*	-2.4
O=C(NCc1ccco1)c1cccn2c(=O)c3cc4ccccc4cc3nc12	65.9*	0.3	38.5	14.0	34.6
O=S(=O)(c1ccc(Cl)cc1)N(CCCN1CCOCC1)Cc1cccs1	20.9	0.8	5.2	68.4*	9.4
CCOC(=O)c1sc(Nc2nc3c(OC)cccc3s2)cc1C	21.7	0.8	53.3	69.0*	-50.2
COc1ccc(OC)c(C(=O)CSc2nnc(Cc3cccs3)n2CCc2ccccc2)c1	15.2	0.8	-24.9	96.9*	2.4
CNC(=O)NC1CCCc2ccccc21 (configuration not stated)	18.6	0.8	23.1	-2.7	1.4
O=c1[nH]c(-c2ccccn2)nc(C(F)(F)F)c1Br	16.6	0.8	70.7	96.7*	19.4
CC1CCCCC1N1CN=C(Nc2nc3ccccc3s2)NC1 (configuration not stated)	5.7	0.9	-13.4	3.6	4.9
COC(=O)c1cc(OC)c(OC)cc1NC(=O)c1ccc(C)o1	-4.7	1	-18.1	36.8	4.4
Cc1ccc(-n2nc(C(=O)N/N=C/c3cccc(C(F)(F)F)c3)c3ccccc3c2=O)cc1C	8.5	0.9	23.8	-3.8	-29.9
Cc1cccc(-n2c(-c3csc(C)c3)n[nH]c2=S)c1	18.7	0.8	0.2	-9.4	7.3
Cc1ccccc1-n1c(C)nnc1SCC(=O)N1CCc2ccccc2C1	11.3	0.9	-33.8	50.4*	7.0
SMILES	Diaphorase inh	Diaphorase act	WT yeast gro inh	Lmaj promast	G6PDH counter
Cc1nc(CNS(=O)(=O)c2ccc3ccccc3c2)cs1	16.9	0.8	2.4	-9.4	-14.3
Cc1ccc([N+](=O)[O-])cc1NC(=O)C[n+]1ccccc1	3.7	1	-9.9	-2.5	4.6
C=CCN1C(=O)CSc2ccc(C(=O)NCc3ccco3)cc21	7.2	0.9	7.3	0.3	18.5
COc1ccc(C(c2nnnn2C2CCCC2)N2CCN(C3CCCC3)CC2)cc1OC (configuration not stated)	8.0	0.9	6.2	83.2*	0.1
O=C(/C=C/c1ccc(Cl)cc1)NCc1cccs1	9.9	0.9	9.0	53.2*	0.5
Cn1c(CNc2nc3ccccc3n2C)nc2ccccc21	1.7	1	29.2	50.5*	6.5
O=C1N=C2SCCN2/C1=C\c1ccccc1Cl	15.6	0.8	-10.9	99.8*	-2.9
O=S(=O)(CC(CN1CCCCC1)N1CCCCC1)c1ccccc1 (configuration not stated)	-0.7	1	-10.7	98.4*	-1.3
CC(C)(C)NCCOc1ccc(Br)cc1	21.7	0.8	-3.6	95.2*	-0.5
COc1ccccc1C(O)(c1ccccc1)C(CN1CCOCC1)c1ccccc1 (configuration not stated)	13.0	0.9	3.3	38.8	-0.5
CCCNC(=O)Nc1ccc2c(c1)N(C)C(=O)c1ccccc1S2	21.0	0.8	-3.8	-2.5	1.7
O=C(NC1(C(F)(F)F)N=C2SCCN2C1=O)c1ccccc1 (configuration not stated)	3.9	1	6.9	0.7	-0.2
CC1(C)CC(=O)C2=C(C1)Nc1ccccc1NC2c1ccccn1 (configuration not stated)	6.8	0.9	-1.9	-0.9	-3.5
Cc1ccc2nc(N(CCCN(C)C)C(=O)c3sc4ccccc4c3Cl)sc2c1	-8.7	1.1	88.8*	56.0*	-81.5
O=C1CN(C(=O)CSc2nc(-c3ccc(Cl)cc3)cs2)c2ccccc2N1	26.8	0.7	20.2	-5.8	-4.2
O=C(CCCCCNC(=O)c1ccccc1Cl)N/N=C/c1ccco1	7.2	0.9	8.3	-4.1	9.0
COc1ccc(CC(=O)Nc2nc(-c3cccc([N+](=O)[O-])c3)cs2)cc1	12.7	0.9	7.6	61.8*	1.8
CCn1c(Cc2ccc(OC)cc2)nnc1SCc1nc2ccccc2c(=O)[nH]1	3.3	1	-3.5	-7.3	2.6
Fc1ccc(NC(=S)NC2CC3CCC(C2)N3Cc2ccco2)cc1 (configuration not stated)	0.3	1	-17.4	81.6*	9.0
Cc1cc(Cl)c(OCCCn2cncn2)c(Br)c1	8.9	0.9	17.5	2.4	0.9
Cc1ccc(NC(=O)c2[nH]cnc2C(=O)NN)cc1	6.8	0.9	-2.5	-5.8	-0.8
CN1C(=O)/C(=C\C=C2/CCCN2C)N(C)C1=S	51.5*	0.5	-0.8	-3.0	5.9
CCN1/C(=C/c2ccc3cc(C)ccc3[n+]2CC)Sc2cc(C)c(C)cc21	-22.9	1.2	91.6*	100.3*	7.3
